Reference: ChEMBL document CHEMBL5241063, “Synthetic and medicinal perspective of quinolines as antiviral agents” (Eur J Med Chem, 2021)

How the values were obtained:
[1] = Inhibition of HIV-1 integrase; set-up: species or system Human immunodeficiency virus 1
[2] = molecular target: Human immunodeficiency virus type 1 reverse transcriptase (Human immunodeficiency virus 1, UniProt Q72547); assay: Inhibition of HIV-1 reverse transcriptase incubated for 90 mins by liquid scintillation counting analysis
[3] = Cytotoxicity against human RD cells by neutral red method; format: toxicity, cell-based
[4] = tested on: SNB-19; assay: (§1) Cytotoxicity against human SNB-19 cells incubated for 24 hrs; format: toxicity, cell-based; conditions: snb-19, 24 h
[5] = tested on: Vero; assay: (§2) Cytotoxicity against african green monkey Vero cells incubated for 48 hrs; format: toxicity, cell-based; conditions: chlorocebus sabaeus, vero, 48 h
[6] = tested on: Human immunodeficiency virus 1; assay: Antiviral activity against HIV-1 92US657 infected in human MT2 cells assessed as inhibition of viral infection; format: functional, organism-based; conditions: Human immunodeficiency virus 1, 92US657, MT2
[7] = tested on: Human immunodeficiency virus 1; assay: Antiviral activity against HIV-1 IIIB infected in human MT2 cells assessed as inhibition of viral replication by p24 ELISA method; format: functional, organism-based; conditions: Human immunodeficiency virus 1, IIIB
[8] = tested on: Human immunodeficiency virus 1; assay: Antiviral activity against HIV-1 infected in human HeLa P4 cells assessed as inhibition of viral particles production; format: functional, organism-based; conditions: Human immunodeficiency virus 1, HeLaP4
[9] = Selectivity index, ratio of CC50 for cytotoxicity against human RD cells to EC50 for antiviral activity against Enterovirus D68 US/KY/14-18953 infected in human RD cells; format: toxicity, cell-based; conditions: read-out: Ratio CC50/EC50
[10] = tested on: enterovirus D68; assay: Antiviral activity against Enterovirus D68 US/KY/14-18953 infected in human RD cells assessed as reduction in virus induced cytopathic effect; format: functional, organism-based; conditions: Enterovirus D, US/KY/14-18953, RD
[11] = tested on: Human immunodeficiency virus 1; assay: Anti-HIV activity against HIV-1 NL4.3 infected in human MT2 cells measured after 7 days by MTT assay; format: functional, organism-based; conditions: Human immunodeficiency virus 1, NL4.3, MT2, 168 h
[12] = tested on: Human immunodeficiency virus 1; assay: Anti-HIV activity against HIV-1 NL4.3 infected in human MT2 cells measured after 48 hrs by luminescence based assay; format: functional, organism-based; conditions: Human immunodeficiency virus 1, NL4.3, MT2, 48 h
[13] = tested on: Ebolavirus; assay: Antiviral activity against recombinant VSV-deltaG pseudotyped GFP-tagged EBOV infected in human Huh-7 cells preincubated with cells for 1 hr followed by viral infection and measured after 16 hrs by […] assay; format: functional, organism-based; conditions: Orthoebolavirus
[14] = Selectivity index, ratio of CC50 for cytotoxicity against human Huh-7 cells to IC50 for antiviral activity against recombinant VSV-deltaG pseudotyped GFP-tagged EBOV infected in human Huh-7 cells; format: toxicity, cell-based; conditions: read-out: Ratio CC50/IC50
[15] = Cytotoxicity against human CEM-SS cells assessed as inhibition of cell growth; format: toxicity, cell-based
[16] = tested on: Human immunodeficiency virus 1; assay: Antiviral activity against HIV-1 infected in human CEM-SS cells assessed as reduction in virus induced cytopathic effect by XTT assay; format: functional, organism-based; conditions: Human immunodeficiency virus 1, CEM-SS
[17] = as §1; format: toxicity, cell-based; conditions: SNB-19 cells
[18] = Selectivity index, ratio of CC50 for cytotoxicity against human SNB-19 cells to EC50 for antiviral activity against ZIKV PRVABC59; format: toxicity, cell-based; conditions: read-out: Ratio CC50/EC50
Outline: (§3)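 Human glioblastoma SNB-19 cells were infected with ZIKV strain PRVABC59 at MOI 1. Virus production was measured by titer assay in Vero cells. Niclosamide served as positive and quality control in each antiviral assay.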

[19] = as §2; format: toxicity, cell-based; conditions: chlorocebus sabaeus, Vero cells
[20] = tested on: Zika virus; assay: Antiviral activity against ZIKV PRVABC59; format: functional, organism-based; outline: as §3
[21] = Selectivity index, ratio of CC50 for cytotoxicity against african green monkey Vero cells to EC50 for antiviral activity against ZIKV PRVABC59; format: toxicity, cell-based; conditions: read-out: Ratio CC50/EC50
[22] = tested on: dengue virus type 2; assay: Antiviral activity against Dengue virus serotype 2 infected in african green monkey Vero cells assessed as reduction in virus yield preincubated for 1 hr followed by replacement with medium containing compounds and measured after 48 hrs by crystal violet staining based plaque assay; format: functional, organism-based
[23] = Cytotoxicity against african green monkey Vero cells incubated for 48 hrs by CellTiter-Glo luminescence based assay; format: toxicity, cell-based; conditions: chlorocebus sabaeus
[24] = Cytotoxicity against african green monkey Vero E6 cells by CCK8 assay; format: toxicity, cell-based, Vero C1008; conditions: chlorocebus sabaeus
[25] = tested on: Human immunodeficiency virus 1; assay: Antiviral activity against HIV-1 infected in human H9 cells assessed as inhibition of viral replication; format: functional, organism-based; conditions: Human immunodeficiency virus 1, H9

O=C(NNc1ccc([N+](=O)[O-])cc1[N+](=O)[O-])c1ccc2ccc(C(=O)O)c(O)c2n1
IC50 [1]: 3000 nM

COc1cc(/C=C/c2ccc3ccc(C(=O)O)c(O)c3n2)cc(O)c1O
IC50 [1]: 700 nM

O=C(O)c1ccc2ccc(/C=C/c3ccc(O)c(O)c3)nc2c1O
IC50 [1]: 2400 nM

O=C(O)c1ccc2ccc(/C=C/c3ccccc3)nc2c1O
IC50 [1]: 5300 nM

CC(C)[C@H]1C(=O)OC[C@@H](NC(=O)c2nc3ccccc3cc2O)C(=O)N2CCCC[C@H]2C(=O)NCC(=O)N(C)CC(=O)N(C)[C@@H](C(C)C)C(=O)OC[C@@H](NC(=O)c2nc3ccccc3cc2O)C(=O)N2CCCC[C@H]2C(=O)NCC(=O)N(C)CC(=O)N1C
IC50 [2]: 0.13 nM

CCN(CC)CCNC(=O)c1cc(OC(C)C)nc2ccccc12
CC50 [3]: 11200 nM

C=C1CC[C@@H]2[C@](C)(CO)[C@H](O)CC[C@@]2(C)[C@@H]1C/C=C1/C(=O)OC[C@@H]1Oc1c(Cl)cc(Cl)c2cccnc12
CC50 [4]: > 100000 nM | CC50 [5]: > 100000 nM

C=C1CC[C@@H]2[C@](C)(CO)[C@H](O)CC[C@@]2(C)[C@@H]1C/C=C1/C(=O)OC[C@@H]1Oc1cccc2ccc(C)nc12
CC50 [4]: > 100000 nM

Cc1cccc2cc(/C=C3\NC(=O)N(Cc4ccccc4)C3=O)c(Cl)nc12
EC50 [6]: 520 nM | EC50 [7]: 148 nM

COc1cc(/C=C/c2ccc3c(C(=O)O)cc(C(=O)O)c(O)c3c2)cc(O)c1O
IC50 [8]: 1600 nM

CN(C)CCNC(=O)c1cc(Oc2ccccc2)nc2ccccc12
CC50 [3]: 73700 nM | selectivity ratio [9]: 184 | EC50 [10]: 400 nM

COc1nc2ccccc2cc1/C=C1\NC(=O)N(Cc2ccccc2)C1=O
EC50 [6]: 520 nM | EC50 [7]: 1410 nM

Cc1ccc2cc(/C=C3\NC(=O)N(Cc4ccccc4)C3=O)c(Cl)nc2c1
EC50 [6]: 520 nM | EC50 [7]: 710 nM

COc1ccc2nc(OC)c(/C=C3\NC(=O)N(CCc4ccccc4)C3=O)cc2c1
EC50 [6]: 520 nM | EC50 [7]: 1510 nM

O=C1N/C(=C\c2cc3ccccc3nc2Cl)C(=O)N1Cc1ccccc1
EC50 [6]: 520 nM | EC50 [7]: 50600 nM

COc1ccc2cc(/C=C3\NC(=O)N(CCc4ccccc4)C3=O)c(Cl)nc2c1
EC50 [6]: 520 nM | EC50 [7]: 460 nM

COc1ccc2nc(Cl)c(/C=C3\NC(=O)N(Cc4ccccc4)C3=O)cc2c1
EC50 [6]: 520 nM | EC50 [7]: 1960 nM

Cc1ccc2cc(/C=C3\NC(=O)N(CCc4ccccc4)C3=O)c(Cl)nc2c1
EC50 [6]: 520 nM | EC50 [7]: 2550 nM

COc1cc(OC)c2ccc(-c3cccc([N+](=O)[O-])c3)nc2c1
IC50 [11]: 18500 nM

COc1cc2c(c(OC)c1)[C@@H](N1CCCC1=O)C[C@@H](c1cccc(N)c1)N2
IC50 [12]: 50000 nM

CCN(CC)Cc1cc(Nc2ccnc3cc(I)ccc23)ccc1O
IC50 [13]: 640 nM | selectivity ratio [14]: > 130

Nc1cccc([C@@H]2C[C@H](N3CCCC3=O)c3ccccc3N2)c1
IC50 [12]: 50000 nM

O=C1N/C(=C\c2cc3ccccc3nc2Cl)C(=O)N1CCc1ccccc1
EC50 [6]: 520 nM | EC50 [7]: 2920 nM

Cc1ccc2nc(Cl)c(/C=C3\NC(=O)N(Cc4ccccc4)C3=O)cc2c1
EC50 [6]: 520 nM | EC50 [7]: 5540 nM

CN(C)CCNC(=O)c1cc(Oc2ccccc2)nc2ccc(F)cc12
EC50 [10]: 600 nM

O=C1N/C(=C\c2cccc3ccccc23)C(=O)N1CCc1ccccc1
EC50 [6]: 520 nM | EC50 [7]: 1930 nM

Cc1ccc2nc(Cl)c(/C=C3\NC(=O)N(CCc4ccccc4)C3=O)cc2c1
EC50 [6]: 500 nM | EC50 [7]: 22800 nM

C=CC(C)(C)C1(CC=C(C)C)C(=O)Nc2ccccc2C1OCC=C(C)C (centres undefined)
IC50 [15]: 26900 nM | EC50 [16]: 1640 nM

COc1nc2ccccc2cc1/C=C1\NC(=O)N(CCc2ccccc2)C1=O
EC50 [6]: 520 nM | EC50 [7]: 420 nM

COc1ccc2nc(Cl)c(/C=C3\NC(=O)N(CCc4ccccc4)C3=O)cc2c1
EC50 [6]: 520 nM | EC50 [7]: 1010 nM

Cc1cc(C)c2c(c1)N[C@H](c1cccc(N)c1)C[C@@H]2N1CCCC1=O
IC50 [12]: 50000 nM

COc1ccc2nc(OC)c(/C=C3\NC(=O)N(Cc4ccccc4)C3=O)cc2c1
EC50 [6]: 520 nM | EC50 [7]: 270 nM

CCCCCCCCN(C)Cc1cc(Nc2ccnc3cc(I)ccc23)ccc1O
IC50 [13]: 260 nM | selectivity ratio [14]: > 100

CCCCCCNCc1cc(Nc2ccnc3cc(Cl)ccc23)ccc1O
IC50 [13]: 290 nM

CN(C)CCNC(=O)c1cc(Oc2cccs2)nc2ccccc12
selectivity ratio [9]: > 600 | EC50 [10]: 40 nM

CCCCN(CCCC)Cc1cc(Nc2ccnc3cc(Cl)ccc23)ccc1O
IC50 [13]: 720 nM | selectivity ratio [14]: > 130

C=C1CC[C@H]2[C@@](C)(CCC(O)[C@@]2(C)CO)[C@@H]1C/C=C1/C(=O)OC[C@H]1Oc1cccc2cccnc12 (some centres undefined)
CC50 at 24 h [17]: 60100 nM | selectivity ratio [18]: 5.5 | CC50 at 48 h [19]: 22800 nM | EC50 [20]: 11000 nM | selectivity ratio [21]: 2.1

Cc1cccc2cc(/C=C3\NC(=O)N(CCc4ccccc4)C3=O)c(Cl)nc12
EC50 [6]: 520 nM | EC50 [7]: 500 nM

CC(C)c1ccc2c(Cl)cc(Cl)c(O)c2n1
IC50 [22]: 3030 nM | CC50 at 48 h [23]: 16100 nM

O=C(NCCN1CCCC1)c1cc(Oc2cccs2)nc2ccccc12
selectivity ratio [9]: > 600 | EC50 [10]: 60 nM

O=C(O)/C=C\c1cc(C(=O)O)c(O)c2cc(/C=C/c3ccc(O)c(O)c3)ccc12
IC50 [8]: 35000 nM

CN(C)CCNC(=O)c1cc(Oc2ccccc2)nc2ccc(Cl)cc12
EC50 [10]: 1200 nM

CCN(CC)Cc1cc(Nc2c(Oc3ccccc3)cnc3cc(Cl)ccc23)ccc1O
IC50 [13]: 730 nM

CC(C)Oc1ccc2cc(/C=C3\NC(=O)N(CCc4ccccc4)C3=O)c(Cl)nc2c1
EC50 [6]: 520 nM | EC50 [7]: 330 nM

O=C1N/C(=C\c2cccc3ccccc23)C(=O)N1Cc1ccccc1
EC50 [6]: 520 nM | EC50 [7]: 1520 nM

CC(C)Cc1ccc2c(Cl)cc(Cl)c(O)c2n1
IC50 [22]: 490 nM | CC50 at 48 h [23]: 19400 nM

O=C(NCc1ccc(O)c(O)c1)c1ccc2ccc(C(=O)O)c(O)c2n1
IC50 [1]: 5000 nM

O=C(NCc1ccc(O)c(O)c1O)c1ccc2ccc(C(=O)O)c(O)c2n1
IC50 [1]: 1500 nM

COc1cc(NC(=O)c2ccc3ccc(C(=O)O)c(O)c3n2)cc(O)c1O
IC50 [1]: 6500 nM

CCN(CC)Cc1cc(Nc2ccnc3cc(Cl)ccc23)ccc1O [AMODIAQUINE]
selectivity ratio [14]: 37

C=CC(C)(C)C1(CC=C(C)C)C(=O)Nc2ccccc2C1=O (centres undefined) [BUCHAPINE]
IC50 [15]: 29000 nM

CCN(CC)CCCC(C)Nc1ccnc2cc(Cl)ccc12 (centres undefined) [CHLOROQUINE]
CC50 [24]: 250000 nM

COc1c2ccc(O)cc2nc2occc12 [CONFUSAMELINE]
EC50 [25]: < 5850 nM

COc1c2ccoc2nc2c(OC)cccc12 [GAMMA-FAGARINE]
EC50 [25]: < 5850 nM

COc1c2[nH]c3occc3c(OC)c-2ccc1=O [HAPLOPINE]
EC50 [25]: < 5850 nM

CCN(CCO)CCCC(C)Nc1ccnc2cc(Cl)ccc12 (centres undefined) [HYDROXYCHLOROQUINE]
CC50 [24]: 273000 nM
